The target in the assay is T1, Lysyl oxidase homolog 3 (Homo sapiens, UniProt P58215).
T1 sequence (P58215 whole entry): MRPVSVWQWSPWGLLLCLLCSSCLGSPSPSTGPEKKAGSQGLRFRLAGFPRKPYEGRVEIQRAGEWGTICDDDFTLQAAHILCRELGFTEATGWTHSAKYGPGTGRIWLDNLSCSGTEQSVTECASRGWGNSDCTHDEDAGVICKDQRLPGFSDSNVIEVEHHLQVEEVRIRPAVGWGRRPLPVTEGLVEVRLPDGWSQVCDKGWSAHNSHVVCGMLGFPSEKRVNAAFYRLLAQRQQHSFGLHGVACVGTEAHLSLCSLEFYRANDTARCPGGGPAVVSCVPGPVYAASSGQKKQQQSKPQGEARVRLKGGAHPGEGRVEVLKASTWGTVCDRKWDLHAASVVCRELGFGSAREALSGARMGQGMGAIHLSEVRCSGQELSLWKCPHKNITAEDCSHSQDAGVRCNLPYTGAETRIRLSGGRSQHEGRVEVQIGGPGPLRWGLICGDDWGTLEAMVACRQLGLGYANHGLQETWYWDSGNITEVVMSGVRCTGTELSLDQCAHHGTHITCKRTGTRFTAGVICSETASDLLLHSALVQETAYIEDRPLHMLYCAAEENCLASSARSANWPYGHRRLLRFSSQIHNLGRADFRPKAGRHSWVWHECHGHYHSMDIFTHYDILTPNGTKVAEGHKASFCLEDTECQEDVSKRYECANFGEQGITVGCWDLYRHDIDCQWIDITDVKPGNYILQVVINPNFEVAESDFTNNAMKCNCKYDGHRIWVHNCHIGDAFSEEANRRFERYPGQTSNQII
Kind of assay: Inhibition of recombinant C-terminal His-tagged human LOXL3 (1 to 753 residues) expressed in CHO cells using putrescine as substrate preincubated with enzyme for 30 mins followed by substrate addition and measured every 2.5 mins for 30 mins by Amplex-Red oxidation assay. In a few lines: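 Recombinant human LOXL3 or LOXL4 preincubated 30 min at 37 °C with compound in 1.2 M urea/50 mM borate pH 8.2, then Amplex Red (120 µM)/HRP (1.5 U/mL) with 2 mM putrescine; fluorescence read every 2.5 min for 30 min.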

Molecules are shown by their SMILES.

Broadly, the IC50 is the concentration that gives 50% inhibition. On to `Cc1c(-c2cccc(S(=O)(=O)N(C)C)c2)c2cc(C(=O)O)ccc2n1C/C(F)=C/CN.Cl`, for which the IC50 turned out to be 0.016 µM.

The record behind these values is ChEMBL document CHEMBL4321820, “Identification and Optimization of Mechanism-Based Fluoroallylamine Inhibitors of Lysyl Oxidase-like 2/3” (J Med Chem, 2019).
